What was measured:
[1] = Inhibition of rat intestinal alpha-glucosidase using p-nitrophenyl-alpha-D-glucopyranoside as substrate preincubated for 5 mins followed by substrate addition and measured after 5 mins by spectrophotometric analysis
Method in brief: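 Enzyme source: rat intestinal acetone powder in saline (100:1 w/v), sonicated and centrifuged; supernatant used. Samples (5 mg/mL in DMSO) in 100 mM phosphate buffer pH 6.8, incubated 5 min with enzyme. Then 5 mM p-nitrophenyl-α-D-glucopyranoside added, and p-nitrophenol read at 405 nm after 5 min. Blanks had buffer in place of substrate, controls had DMSO. Inhibition computed from control and sample absorbance.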

Alpha amylase = target: T1, Alpha amylase (Homo sapiens, UniProt P0DUB6); assay: Inhibition of alpha-amylase (unknown origin) using starch as substrate preincubated for 10 mins followed by substrate addition and measured after 10 mins by dinitrosalicylic acid reagent based assay
T1 sequence (P0DUB6 whole entry): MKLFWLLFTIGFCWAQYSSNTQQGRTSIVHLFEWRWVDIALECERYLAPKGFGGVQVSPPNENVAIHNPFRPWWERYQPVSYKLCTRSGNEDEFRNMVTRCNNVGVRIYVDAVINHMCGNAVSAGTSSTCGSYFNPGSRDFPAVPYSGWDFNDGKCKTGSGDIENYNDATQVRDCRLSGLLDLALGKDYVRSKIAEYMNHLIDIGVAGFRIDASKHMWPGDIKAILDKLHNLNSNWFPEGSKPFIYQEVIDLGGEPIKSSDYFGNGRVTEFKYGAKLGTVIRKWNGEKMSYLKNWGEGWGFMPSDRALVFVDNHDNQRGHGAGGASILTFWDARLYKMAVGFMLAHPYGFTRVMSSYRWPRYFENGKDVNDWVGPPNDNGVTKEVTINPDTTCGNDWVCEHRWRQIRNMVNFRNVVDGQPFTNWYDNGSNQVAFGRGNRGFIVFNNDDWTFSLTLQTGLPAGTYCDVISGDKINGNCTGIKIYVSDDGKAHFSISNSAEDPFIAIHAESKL
Method in brief: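 Enzyme at 0.5 mg/mL in […] pH 6.9, preincubated 10 min at 25 °C with test sample (100, 200, 400, 800, 1000 µg/mL). Then 1% starch in 0.02 M sodium phosphate pH 6.9 added, 10 min at 25 °C.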

Homo sapiens [2] = species: Homo sapiens; assay: Uncompetitive inhibition of alpha-glucosidase (unknown origin) assessed as Km using varying levels of para-nitrophenyl-R-D-maltoside as substrate incubated for 30 mins by Lineweaver-Burk plot analysis
Method in brief: (§1)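 Enzyme at 0.2 mg/mL per well in deionized water with PIPES pH 7.0. Inhibitor at 0.0625–0.4 mM (0.0625, 0.125, 0.3, 0.4), substrate p-nitrophenyl-R-D-maltoside at 0.1, 0.2, 0.4, 0.8 and 1.0 mM. Incubated 30 min at 25 °C with readings at 1-min intervals on a plate reader. Km and Vmax derived by enzyme-kinetic graph fitting.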

Homo sapiens [3] = species: Homo sapiens; assay: Uncompetitive inhibition of alpha-glucosidase (unknown origin) assessed as Vmax using varying levels of para-nitrophenyl-R-D-maltoside as substrate incubated for 30 mins by Lineweaver-Burk plot analysis; method in brief: as §1
[4] = system: O=[N+]([O-])c1cc(O)cc(/C=N/n2cnnc2)c1; assay: (§2) Mixed type inhibition of alpha-amylase (unknown origin) assessed as Km using varying level of para-nitrophenyl-R-D-maltoside as substrate incubated for 30 mins by Lineweaver-Burk plot analysis; details: Homo sapiens
Method in brief: (§3)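 Kinetics run with inhibitor at 0.0625, 0.125, 0.3 and 0.4 mM and p-nitrophenyl-R-D-maltoside at 0.1, 0.2, 0.4, 0.8 and 1.0 mM. Enzyme at 0.2 mg/mL per well in deionized water, PIPES buffer pH 7.0, 30 min at 25 °C, absorbance on a plate reader. Vmax and Km obtained by enzyme-kinetic graph fitting.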

[5] = system: C(=N/n1cnnc1)\c1cc2ccccc2[nH]1; assay: as §2; details: Homo sapiens; method in brief: as §3
[6] = system: O=[N+]([O-])c1ccc(/C=N/n2cnnc2)cc1; assay: as §2; details: Homo sapiens; method in brief: as §3
[7] = system: Oc1ccc(/C=N/n2cnnc2)cc1Br; assay: as §2; details: Homo sapiens; method in brief: as §3
[8] = system: COc1ccc(/C=N/n2cnnc2)c(F)c1; assay: as §2; details: Homo sapiens; method in brief: as §3
Nc1ncccc1/C=N/n1cnnc1 [9] = assay: as §2; details: Homo sapiens; method in brief: as §3
Oc1ccc(/C=N/n2cnnc2)cc1 [10] = assay: as §2; details: Homo sapiens; method in brief: as §3
[11] = system: Clc1ccc(/C=N/n2cnnc2)c(Cl)c1; assay: as §2; details: Homo sapiens; method in brief: as §3
[12] = system: COc1cc(/C=N/n2cnnc2)ccc1F; assay: as §2; details: Homo sapiens; method in brief: as §3
[13] = system: COc1cc(/C=N/n2cnnc2)cc(OC)c1Br; assay: as §2; details: Homo sapiens; method in brief: as §3
[14] = system: O=[N+]([O-])c1cc(O)cc(/C=N/n2cnnc2)c1; assay: (§4) Mixed type inhibition of alpha-amylase (unknown origin) assessed as Vmax using varying levels of para-nitrophenyl-R-D-maltoside as substrate incubated for 30 mins by Lineweaver-Burk plot analysis; details: Homo sapiens; method in brief: as §3
[15] = system: C(=N/n1cnnc1)\c1cc2ccccc2[nH]1; assay: as §4; details: Homo sapiens; method in brief: as §3
[16] = system: O=[N+]([O-])c1ccc(/C=N/n2cnnc2)cc1; assay: as §4; details: Homo sapiens; method in brief: as §3
[17] = system: Oc1ccc(/C=N/n2cnnc2)cc1Br; assay: as §4; details: Homo sapiens; method in brief: as §3
[18] = system: COc1ccc(/C=N/n2cnnc2)c(F)c1; assay: as §4; details: Homo sapiens; method in brief: as §3
Nc1ncccc1/C=N/n1cnnc1 [19] = assay: as §4; details: Homo sapiens; method in brief: as §3
Oc1ccc(/C=N/n2cnnc2)cc1 [20] = assay: as §4; details: Homo sapiens; method in brief: as §3
[21] = system: Clc1ccc(/C=N/n2cnnc2)c(Cl)c1; assay: as §4; details: Homo sapiens; method in brief: as §3
[22] = system: COc1cc(/C=N/n2cnnc2)ccc1F; assay: as §4; details: Homo sapiens; method in brief: as §3
[23] = system: COc1cc(/C=N/n2cnnc2)cc(OC)c1Br; assay: as §4; details: Homo sapiens; method in brief: as §3

| Compound | IC50 [1] [µM] | IC50 (Alpha amylase) [µM] | also measured |
| --- | --- | --- | --- |
| COc1cc(/C=N/n2cnnc2)cc(OC)c1OC | 5.46 | 5.12 | – |
| Oc1ccc(/C=N/n2cnnc2)c(O)c1O | 5.74 | 5.92 | – |
| Oc1ccc(/C=N/n2cnnc2)cc1 | 2.62 | 2.99 | Km (Homo sapiens [2]): 400 µM; Vmax (Homo sapiens [3]): 701 µM/min |
| COc1cc(/C=N/n2cnnc2)ccc1F | 2.27 | 2.33 | Km (Homo sapiens [2]): 500 µM; Vmax (Homo sapiens [3]): 697 µM/min |
| Oc1ccc(O)c(/C=N/n2cnnc2)c1 | 5.37 | 5.27 | – |
| C(=N\n1cnnc1)/c1c2ccccc2cc2ccccc12 | 5.41 | 5.27 | – |
| COc1ccc(/C=N/n2cnnc2)cc1OCc1ccccc1 | 6.54 | 6.23 | – |
| O=[N+]([O-])c1ccc(Cl)c(/C=N/n2cnnc2)c1 | 4.37 | 4.46 | – |
| COc1cc(/C=N/n2cnnc2)cc(OC)c1Br | 2.52 | 2.25 | Km (Homo sapiens [2]): 700 µM; Vmax (Homo sapiens [3]): 690 µM/min |
| COc1ccc(Br)cc1/C=N/n1cnnc1 | 3.46 | 3.3 | – |
| COc1cc(/C=N/n2cnnc2)ccc1O | 5.3 | 5.94 | – |
| O=[N+]([O-])c1ccc(/C=N/n2cnnc2)cc1 | 2.47 | 2.36 | Km (Homo sapiens [2]): 500 µM; Vmax (Homo sapiens [3]): 680 µM/min |
| COc1ccc(/C=N/n2cnnc2)c(OC)c1 | 4.28 | 4.37 | – |
| Nc1ncccc1/C=N/n1cnnc1 | 2.44 | 2.28 | Km (Homo sapiens [2]): 500 µM; Vmax (Homo sapiens [3]): 685 µM/min |
| C(=N\n1cnnc1)/c1cc2ccc3cccc4ccc(c1)c2c34 | 6.3 | 6.41 | – |
| Oc1ccc(/C=N/n2cnnc2)cc1O | 5.44 | 5.69 | – |
| CCOc1cc(/C=N/n2cnnc2)ccc1OC | 5.47 | 5.22 | – |
| Clc1ccc(/C=N/n2cnnc2)c(Cl)c1 | 2.49 | 2.18 | Km (Homo sapiens [2]): 500 µM; Vmax (Homo sapiens [3]): 685 µM/min |

| Compound | IC50 [1] [µM] | IC50 (Alpha amylase) [µM] | also measured |
| --- | --- | --- | --- |
| O=[N+]([O-])c1cc(O)cc(/C=N/n2cnnc2)c1 | 2.31 | 2.41 | Km (Homo sapiens [2]): 500 µM; Vmax (Homo sapiens [3]): 695 µM/min |
| CC(C)(C)c1cc(/C=N/n2cnnc2)c(C(C)(C)C)cc1O | 6.34 | 6.23 | – |
| COc1cc(/C=N/n2cnnc2)cc(OC)c1O | 3.27 | 3.31 | – |
| COc1cccc(OC)c1/C=N/n1cnnc1 | 4.29 | 4.37 | – |
| C(=N\n1cnnc1)/c1cc2ccccc2[nH]1 | 2.09 | 2.01 | Km (Homo sapiens [2]): 300 µM; Vmax (Homo sapiens [3]): 703 µM/min |
| Clc1ccc(/C=N/n2cnnc2)cc1 | 4.28 | 4.36 | – |
| Alpha amylase (Homo sapiens) (from UniProt P0DUB6) | – | – | Km [4]: 1300 µM; Km [5]: 1500 µM; Km [6]: 900 µM; Km [7]: 1200 µM; Km [8]: 1300 µM; Km (Nc1ncccc1/C=N/n1cnnc1 [9]): 1000 µM; Km (Oc1ccc(/C=N/n2cnnc2)cc1 [10]): 1300 µM; Km [11]: 1200 µM; Km [12]: 1300 µM; Km [13]: 1300 µM; Vmax [14]: 232 µM/min; Vmax [15]: 256 µM/min; Vmax [16]: 207 µM/min; Vmax [17]: 221 µM/min; Vmax [18]: 238 µM/min; Vmax (Nc1ncccc1/C=N/n1cnnc1 [19]): 213 µM/min; Vmax (Oc1ccc(/C=N/n2cnnc2)cc1 [20]): 237 µM/min; Vmax [21]: 221 µM/min; Vmax [22]: 241 µM/min; Vmax [23]: 242 µM/min |
| O=[N+]([O-])c1cccc(/C=N/n2cnnc2)c1 | 5.37 | 5.97 | – |
| Oc1ccc(/C=N/n2cnnc2)cc1Br | 2.37 | 2.27 | Km (Homo sapiens [2]): 400 µM; Vmax (Homo sapiens [3]): 698 µM/min |
| Oc1ccc(/C=N/n2cnnc2)c(O)c1 | 5.44 | 5.95 | – |
| C(=N\n1cnnc1)/c1ccc(OCc2ccccc2)cc1 | 5.44 | 5.04 | – |
| C[C@H]1O[C@H](O[C@H]2[C@H](O)[C@@H](O)[C@@H](O[C@H]3[C@H](O)[C@@H](O)C(O)O[C@@H]3CO)O[C@@H]2CO)[C@H](O)[C@@H](O)[C@@H]1N[C@H]1C=C(CO)[C@@H](O)[C@H](O)[C@H]1O (some centres not stated) [ACARBOSE] | 1.99 | – | – |
| COc1ccc(Br)c(/C=N/n2cnnc2)c1O | 5.52 | 5.25 | – |
| Cc1ccc(/C=N/n2cnnc2)c(C)c1 | 4.27 | 4.34 | – |
| COc1ccc(/C=N/n2cnnc2)c(F)c1 | 2.33 | 2.9 | Km (Homo sapiens [2]): 500 µM; Vmax (Homo sapiens [3]): 701 µM/min |
| CC(C)(C)c1ccc(/C=N/n2cnnc2)cc1 | 6.37 | 6.44 | – |
| CCOc1ccc(/C=N/n2cnnc2)cc1OC | 5.36 | 5.24 | – |
